Results on 12 molecules are retold here after ChEMBL document CHEMBL2440032, “Synthesis of sterically encumbered 11β-aminoprogesterone derivatives and evaluation as 11β-hydroxysteroid dehydrogenase inhibitors and mineralocorticoid receptor antagonists” (Bioorg Med Chem, 2013).

Assay [1] has as its target T1, 11-beta-hydroxysteroid dehydrogenase 1 (Homo sapiens, UniProt P28845). Nature of the assay: Inhibition of human recombinant 11beta-HSD1 expressed in HEK293 cells assessed as inhibition of [1,2,-3H]-cortisone to [3H]cortisol preincubated at 10 uM for 10 mins before substrate addition by scintillation counting. It is filed as cell-based. Summed up: (§1)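 Lysates of HEK-293 cells expressing human 11βHSD1, in buffer with 1 mM MgCl2, 250 mM sucrose and 20 mM Tris–HCl pH 7.4, sonicated and used at once. Incubated 10 min at 37 °C with 200 nM [1,2-3H]cortisone and 500 µM NADPH. Stopped with excess unlabeled cortisone/cortisol in methanol, then TLC separation and scintillation counting for substrate conversion. Three independent experiments.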
Target sequence in this assay (P28845 whole entry, looked up): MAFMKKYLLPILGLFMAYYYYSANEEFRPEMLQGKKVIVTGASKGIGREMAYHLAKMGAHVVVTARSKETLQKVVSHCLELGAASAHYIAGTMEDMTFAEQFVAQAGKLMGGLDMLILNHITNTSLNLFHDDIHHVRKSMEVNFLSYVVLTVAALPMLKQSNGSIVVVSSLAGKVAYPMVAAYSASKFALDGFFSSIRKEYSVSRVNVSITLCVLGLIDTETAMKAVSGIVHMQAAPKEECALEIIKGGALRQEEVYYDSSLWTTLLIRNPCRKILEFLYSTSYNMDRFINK

Assay [2] addresses T1, 11-beta-hydroxysteroid dehydrogenase 1. Nature of the assay: Inhibition of human recombinant 11beta-HSD1 expressed in HEK293 cells assessed as inhibition of [1,2,-3H]-cortisone to [3H]cortisol preincubated for 10 mins before substrate addition by scintillation counting. The format is cell-based. Summed up:
as §1
Target sequence in this assay (P28845 whole entry): as the sequence (P28845 whole entry, looked up) above

Assay [3] has as its target T2, Mineralocorticoid receptor (Homo sapiens) (UniProt P08235).
T2 sequence (whole entry): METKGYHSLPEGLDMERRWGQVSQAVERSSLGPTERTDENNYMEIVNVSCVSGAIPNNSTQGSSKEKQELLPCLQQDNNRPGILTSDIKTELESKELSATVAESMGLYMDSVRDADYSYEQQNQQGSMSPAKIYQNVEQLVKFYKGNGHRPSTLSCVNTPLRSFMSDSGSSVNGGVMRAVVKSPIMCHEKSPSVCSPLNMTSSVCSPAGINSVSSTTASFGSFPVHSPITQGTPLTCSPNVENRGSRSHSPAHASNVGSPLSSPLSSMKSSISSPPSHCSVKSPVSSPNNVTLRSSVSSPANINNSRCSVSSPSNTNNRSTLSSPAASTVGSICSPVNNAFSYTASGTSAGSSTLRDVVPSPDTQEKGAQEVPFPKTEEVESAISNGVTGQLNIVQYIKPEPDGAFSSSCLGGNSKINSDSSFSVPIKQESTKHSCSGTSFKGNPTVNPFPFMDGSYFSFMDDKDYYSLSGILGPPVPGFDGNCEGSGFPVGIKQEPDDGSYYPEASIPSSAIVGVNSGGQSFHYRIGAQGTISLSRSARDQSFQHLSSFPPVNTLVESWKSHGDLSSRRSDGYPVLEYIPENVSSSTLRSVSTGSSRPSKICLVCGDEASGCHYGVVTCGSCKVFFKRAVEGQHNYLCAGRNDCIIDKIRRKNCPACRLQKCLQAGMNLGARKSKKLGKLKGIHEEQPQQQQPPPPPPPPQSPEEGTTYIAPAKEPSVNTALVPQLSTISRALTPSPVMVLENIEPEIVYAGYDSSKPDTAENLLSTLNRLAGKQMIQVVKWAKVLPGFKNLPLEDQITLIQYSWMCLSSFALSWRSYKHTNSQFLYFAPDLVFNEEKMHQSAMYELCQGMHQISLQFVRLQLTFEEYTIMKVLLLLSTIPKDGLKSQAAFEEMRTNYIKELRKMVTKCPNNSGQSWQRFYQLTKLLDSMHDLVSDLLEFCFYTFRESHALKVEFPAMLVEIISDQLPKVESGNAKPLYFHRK
The assay can be described thus: (§2) Antagonist activity at human recombinant mineralocorticoid receptor expressed in HEK-293 cells after 24 hrs assessed as inhibition of aldosterone-induced receptor activity by […]. The format is cell-based. The following applies: HEK293. Summed up:
(§3)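 HEK-293 cells, 150,000 per well, plated for 24 h, then calcium-phosphate transfected with pMMTV-lacZ β-galactosidase reporter, pCMV-LUC luciferase control and human MR plasmid. Cells were washed with charcoal-treated DMEM containing 10% FBS, then exposed to a range of compound concentrations with or without 10 nM aldosterone. Readout was β-galactosidase normalized to luciferase, relative to vehicle. Three independent experiments.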

Assay [4] addresses T3, Mineralocorticoid receptor (Homo sapiens, UniProt P08235).
T3 sequence (P08235 whole entry): T2 sequence (whole entry)
The assay can be described thus: (§4) Transactivation of human recombinant mineralocorticoid receptor expressed in HEK-293 cells after 24 hrs […]. It is filed as cell-based, HEK293. The procedure, abridged:
as §3

Assay [5] addresses T4, 11-beta-hydroxysteroid dehydrogenase type 2 (Homo sapiens, UniProt P80365).
T4 sequence (P80365 whole entry): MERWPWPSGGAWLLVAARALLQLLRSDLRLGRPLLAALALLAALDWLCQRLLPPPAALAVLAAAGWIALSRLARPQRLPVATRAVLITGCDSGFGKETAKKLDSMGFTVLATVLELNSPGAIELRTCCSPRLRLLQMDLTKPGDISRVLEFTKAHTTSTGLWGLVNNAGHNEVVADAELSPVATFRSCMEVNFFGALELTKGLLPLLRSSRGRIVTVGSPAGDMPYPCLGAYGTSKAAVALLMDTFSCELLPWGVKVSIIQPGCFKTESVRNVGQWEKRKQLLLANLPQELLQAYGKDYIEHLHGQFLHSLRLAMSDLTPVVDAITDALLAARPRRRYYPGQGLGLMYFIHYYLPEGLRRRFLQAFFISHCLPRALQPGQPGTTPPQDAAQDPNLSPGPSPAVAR
Nature of the assay: Inhibition of human recombinant 11beta-HSD2 expressed in HEK293 cells assessed as inhibition of [1,2,6,7-3H]-cortisol to [3H]cortisone preincubated for 10 mins before substrate addition by scintillation counting. The format is cell-based.

Assay [6] has as its target T3, Mineralocorticoid receptor. Nature of the assay: Transactivation of wild-type human recombinant mineralocorticoid receptor expressed in COS7 cells after 24 hrs by luciferase reporter gene assay. It is filed as cell-based, COS-7. (In a reporter assay the amount or activity of a reporter protein is the signal.)
Assay [7] concerns the target T3, Mineralocorticoid receptor. The description is as §2. It is filed as cell-based, HEK293. Summed up: as §3
The target in assay [8] is T2, Mineralocorticoid receptor (Homo sapiens). Described as §4. It is filed as cell-based. The settings on record: HEK293. The procedure, abridged:
as §3

Calls of active or inactive are those of the source. No cut-off for these calls is given here.

In general, inhibition refers to how much of the control response was suppressed. As a reminder, the IC50 is the concentration that gives 50% inhibition. With `CC(=O)[C@H]1CC[C@H]2[C@@H]3CCC4=CC(=O)CC[C@]4(C)[C@H]3[C@H](O)C[C@]12C`, the inhibition in assay [1] was above 70%. In assay [2], the 50% inhibitory concentration (IC50) turned out to be 630 nM.

What is called EC50 is the concentration that produces a half-maximal response. For `CC(=O)[C@H]1CC[C@H]2[C@@H]3CCC4=CC(=O)CC[C@]4(C)[C@H]3[C@@H](NC[C@@H](N)C(=O)O)C[C@]12C`, the inhibition result in assay [3] is “inactive”. Further, in assay [4], the 50% effective concentration (EC50) is 4100 nM.

With `CC(=O)[C@H]1CC[C@H]2[C@@H]3CCC4=CC(=O)CC[C@]4(C)[C@H]3[C@@H](N)C[C@]12C` [11BETA-AMINOPROGESTERONE], in assay [5], the IC50 was 2200 nM.

Regarding `CC(=O)[C@H]1CC[C@H]2[C@@H]3CCC4=CC(=O)CC[C@]4(C)[C@H]3[C@@H](NC[C@@H](CO)NC(=O)OC(C)(C)C)C[C@]12C`, in assay [5], the IC50 turned out to be 4210 nM. Further, the inhibition in assay [1] was below 70%.

`CCOC(=O)/C(CN[C@H]1C[C@]2(C)[C@@H](C(C)=O)CC[C@H]2[C@@H]2CCC3=CC(=O)CC[C@]3(C)[C@H]21)=N\O`: the IC50 in assay [5] is 1050 nM; in assay [2] it was 640 nM. Also, the inhibition in assay [1] is above 70%.

Regarding `CC(=O)[C@H]1CC[C@H]2[C@@H]3CCC4=CC(=O)CC[C@]4(C)[C@H]3[C@@H](NC[C@H](N)C(=O)O)C[C@]12C`, in assay [5], the IC50 was 6760 nM. Further, in assay [1], the inhibition is below 70%.

Take `CC(=O)[C@H]1CC[C@H]2[C@@H]3CCC4=CC(=O)CC[C@]4(C)[C@H]3[C@@H](NCC(=O)OC(C)(C)C)C[C@]12C`: in assay [5], the IC50 is 2410 nM.

`CC(=O)[C@H]1CC[C@H]2[C@@H]3CCC4=CC(=O)CC[C@]4(C)[C@H]3[C@@H](O)C[C@]12C` [11BETA-HYDROXYPROGESTERONE]: the inhibition in assay [1] was above 70%. Also, in assay [3], the inhibition result was “inactive”. In addition, the IC50 in assay [2] came to 1160 nM. Besides, the EC50 in assay [4] came to 14000 nM; in assay [6], 50 nM.

With `CC(=O)[C@H]1CC[C@H]2[C@@H]3CCC4=CC(=O)CC[C@]4(C)[C@H]3[C@@H](N=[N+]=[N-])C[C@]12C` [11BETA-AZIDOPROGESTERONE], in assay [7], the IC50 is 3500 nM. Besides, the result in assay [8] was inactive.

`CC(=O)[C@H]1CC[C@H]2[C@@H]3CCC4=CC(=O)CC[C@]4(C)[C@H]3[C@@H](NC[C@H]3COC(C)(C)N3C(=O)OC(C)(C)C)C[C@]12C`: in assay [5], the IC50 was 5850 nM. The inhibition in assay [1] was below 70%.

Consider `CC(=O)[C@H]1CC[C@H]2[C@@H]3CCC4=CC(=O)CC[C@]4(C)[C@H]3[C@@H](NCC(=O)O)C[C@]12C`, for which, in assay [5], the IC50 stood at 2690 nM.

Regarding `CC(=O)[C@H]1CC[C@H]2[C@@H]3CCC4=CC(=O)CC[C@]4(C)[C@H]3[C@@H](NS(=O)(=O)c3ccccc3[N+](=O)[O-])C[C@]12C`, the IC50 in assay [7] is 10900 nM. Also, in assay [8], the outcome was inactive.
